Laboratory results from publication PMC3759693 (Genes & Development, 2013).

Legend:
[1] = tested on: recruitment of NBS1 R28A mutant to DNA damage sites; test: Laser microirradiation, relocation of NBS1 R28A-GFP in MEFs; assay type: cell-based, mouse; details: wild-type MEFs
Procedure, shortened: (§1)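 U2OS cells or MEFs (wild-type or knockout) on glass-bottomed dishes expressed GFP-fused proteins or mutants. Microirradiation used an equal laser pulse energy and exposure time for every cell, with live imaging. Where used, 100 nM olaparib, 10 μM GLTN or 10 μM wortmannin was added 1 h before irradiation. GFP intensity at the laser line was quantified; normalized curves from 50 cells over three experiments were averaged, ± SD.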

[2] = tested on: PARG-dependent PAR hydrolysis; test: PAR at DNA damage sites after laser microirradiation; assay type: cell-based; details: 10 μM GLTN; Supplemental Fig. 7C
[3] = tested on: recruitment of NBS1 to DNA damage sites; test: Laser microirradiation, relocation of NBS1-GFP in MEFs; assay type: cell-based, mouse; details: 100 nM olaparib 1 h before laser microirradiation
Procedure, shortened: as §1

G2/M checkpoint = test: G2/M checkpoints assay, phospho-histone H3 flow cytometry; assay type: cell-based; details: olaparib treatment
Procedure, shortened: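 Stable cells expressing siRNA-resistant Flag-tagged wild-type NBS1 were pretreated with or without olaparib, then given 0 or 2 Gy IR with 1 h recovery. Cells fixed in 70% ethanol and stained with rabbit anti-phospho-histone H3 (Ser10) plus FITC anti-rabbit secondary. RNase A treatment and propidium iodide staining followed. pH3-positive fraction measured by flow cytometry.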

[4] = tested on: wild-type or H2AX−/− MEFs; test: Colony formation assay after IR; assay type: cell-based, mouse; details: 100 nM olaparib, low dose of IR
Procedure, shortened: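 500 wild-type or H2AX−/− MEFs seeded per well, then given graded 137Cs IR doses with or without 100 nM olaparib present in the medium throughout culture. After 7 d, cells fixed and crystal violet-stained; colonies of >50 cells counted. Triplicates, mean ± SD, Student's t-test.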

[5] = tested on: in vivo interaction between PAR and PNKP, APTX, Ligase4, XRCC1, NBS1; test: Co-IP of PAR with FHA/BRCT domain-containing proteins after IR; assay type: cell-based; details: olaparib pretreatment
Procedure, shortened: (§2)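 U2OS cells were given 137Cs IR (10 Gy or indicated doses) and lysed at indicated times. Where used, 100 nM olaparib was added 1 h […]. Lysis on ice in NETN-100 (20 mM Tris-HCl pH 8.0, 100 mM NaCl, 1 mM EDTA, 0.5% NP-40). Soluble fractions were immunoprecipitated and western blotted with the indicated antibodies (e.g., anti-PAR, pATM, pCHK2, pSQpTQ). Triplicates.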

[6] = tested on: early DNA damage repair in U2OS cells; test: Neutral comet assay; assay type: cell-based; details: 4 Gy IR, olaparib treatment
[7] = tested on: recruitment of XRCC1 to DNA damage sites; test: Laser microirradiation, relocation of XRCC1; assay type: cell-based; details: olaparib treatment; Supplemental Fig. 10C
Procedure, shortened: as §1

[8] = tested on: recruitment of PNKP to DNA damage sites; test: Laser microirradiation, relocation of PNKP; assay type: cell-based
Procedure, shortened: as §1

[9] = tested on: recruitment of DNA Ligase4 to DNA damage sites; test: Laser microirradiation, relocation of Ligase4; assay type: cell-based; details: olaparib treatment; Supplemental Fig. 10B
Procedure, shortened: as §1

early activation of ATM = test: Western blot of pATM; assay type: cell-based; details: after IR, cells pretreated with olaparib
Procedure, shortened: as §2

[10] = tested on: early phosphorylation of 53BP1; test: IP/Western blot of 53BP1 phosphorylation after IR; assay type: cell-based; details: cells pretreated with olaparib, then irradiated
Procedure, shortened: as §2

[11] = tested on: recruitment of NBS1 to DNA damage sites; test: Laser microirradiation, relocation of NBS1-GFP in U2OS cells; assay type: cell-based; details: 10 μM wortmannin 1 h before laser microirradiation
Procedure, shortened: as §1

FHA domain of RNF8 = target: T1, FHA domain of RNF8 (Homo sapiens, UniProt O76064); test: Interaction with RNF8 FHA domain; assay type: binding; details: Supplemental Fig. 3
T1 sequence (O76064 38-92 limits assumed): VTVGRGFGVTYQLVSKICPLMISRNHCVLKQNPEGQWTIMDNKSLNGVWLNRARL
Procedure, shortened: (§3)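 Recombinant domains expressed in E. coli, or by baculovirus for NBS1 FHA+BRCT (C-terminal GST), and purified. ITC at 16°C: protein at 20∼60 μM final in 10 mM Na2HPO4 (pH 7.5), 100 mM NaCl. Syringe ligand (PAR, ADP-ribose or iso-ADP-ribose) at 150∼750 μM final in the same buffer, with PAR counted as ADP-ribose units. 0.4 μL preinjection, then 19 × 2 μL injections at 120 sec, 1000 rpm. Isotherms integrated and fitted.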

FHA domain of CHK2 = FHA domain of CHK2 (Homo sapiens, UniProt O96017); test: Interaction with CHK2 FHA domain; assay type: binding; details: Supplemental Fig. 3
Procedure, shortened: as §3

BRCT domain of BRCA1 = BRCT domain of BRCA1 (Homo sapiens, UniProt P38398); test: Affinity of BRCA1 BRCT domain with PAR; assay type: binding
Procedure, shortened: as §3

[12] = target: XRCC1 (amino acids 379–400) peptide (Homo sapiens, UniProt P18887); test: Dot blot, pull-down or ITC with XRCC1 peptide; assay type: binding; details: pull-down, or ITC assay, data not shown
BRCT domain of MDC1 = target: T2, BRCT domain of MDC1 (Homo sapiens, UniProt Q14676); test: Affinity of MDC1 BRCT domain with PAR; assay type: binding
T2 sequence (Q14676 1891-2089 limits assumed): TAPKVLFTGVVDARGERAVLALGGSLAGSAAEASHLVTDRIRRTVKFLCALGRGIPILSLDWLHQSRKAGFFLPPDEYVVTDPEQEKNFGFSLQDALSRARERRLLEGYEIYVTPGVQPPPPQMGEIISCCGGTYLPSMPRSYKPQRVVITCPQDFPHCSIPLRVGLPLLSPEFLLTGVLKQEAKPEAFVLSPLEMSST
Procedure, shortened: as §3

Sequence of XRCC1 (amino acids 379–400) peptide (P18887 379-400 limits assumed): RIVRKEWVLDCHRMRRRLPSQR
Sequence of FHA domain of CHK2 (O96017 113-175 limits assumed): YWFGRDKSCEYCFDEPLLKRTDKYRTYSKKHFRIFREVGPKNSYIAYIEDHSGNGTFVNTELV
Sequence of BRCT domain of BRCA1 (P38398 1646-1859 limits assumed): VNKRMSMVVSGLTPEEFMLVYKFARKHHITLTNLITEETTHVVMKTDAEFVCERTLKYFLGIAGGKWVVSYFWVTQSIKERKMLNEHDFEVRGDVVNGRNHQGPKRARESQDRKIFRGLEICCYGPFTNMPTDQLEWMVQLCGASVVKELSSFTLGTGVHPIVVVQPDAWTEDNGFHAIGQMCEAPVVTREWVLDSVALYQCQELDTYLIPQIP

## O=C(OC[C@H]1O[C@@H](OC(=O)c2cc(O)c(O)c(OC(=O)c3cc(O)c(O)c(O)c3)c2)[C@H](OC(=O)c2cc(O)c(O)c(OC(=O)c3cc(O)c(O)c(O)c3)c2)[C@@H](OC(=O)c2cc(O)c(O)c(OC(=O)c3cc(O)c(O)c(O)c3)c2)[C@@H]1OC(=O)c1cc(O)c(O)c(OC(=O)c2cc(O)c(O)c(O)c2)c1)c1cc(O)c(O)c(OC(=O)c2cc(O)c(O)c(O)c2)c1 [GLTN, gallotannin]
[1]; GLTN treatment
  retention of NBS1 R28A mutant at DNA damage sites: stabilized NBS1 at DNA damage sites
[2]
  half-life of PAR at DNA damage sites: significantly prolonged

## O=C(c1cc(Cc2n[nH]c(=O)c3ccccc23)ccc1F)N1CCN(C(=O)C2CC2)CC1 [olaparib]
[3]; H2AX−/− cells
  recruitment of NBS1 to DNA damage sites: abolished both the fast recruitment and slow accumulation of NBS1
[3]; MDC1−/− cells
  relocation of NBS1 to DNA damage sites: abolished the relocation of NBS1
[3]; wild-type MEFs
  recruitment of NBS1 to DNA damage sites: abolished the early recruitment of NBS1
G2/M checkpoint
  arrest at the G2/M boundary after IR: could not be fully arrested at the G2/M boundary
[4]; H2AX−/− MEFs
  sensitivity to IR-induced DNA damage (colony formation): hypersensitive
[4]; wild-type MEFs
  sensitivity to IR-induced DNA damage (colony formation): could still be resistant
[1]; olaparib treatment
  recruitment of NBS1 R28A mutant to DNA damage sites: abolished the recruitment of NBS1
[5]
  in vivo interaction of FHA/BRCT domain-containing proteins with PAR: no longer interacted with PAR in vivo
[6]
  DNA damage repair (comet assay tail moment): significantly impaired
[7]
  fast recruitment of XRCC1 to DNA damage sites: abolished fast recruitment
[8]; olaparib treatment, Supplemental Fig. 9A
  early recruitment of PNKP to DNA damage sites: impaired the early recruitment
[9]
  early recruitment of DNA Ligase4 to DNA damage sites: impaired the early recruitment
Early activation of ATM
  early activation of ATM: impaired
[10]
  early phosphorylation of 53BP1: clearly suppressed

## COC[C@H]1OC(=O)c2coc3c2[C@@]1(C)C1=C(C3=O)[C@@H]2CCC(=O)[C@@]2(C)C[C@H]1OC(C)=O [wortmannin]
[8]; wortmannin treatment, Supplemental Fig. 9D
  retention of PNKP at DNA damage sites: significantly impaired
[11]
  recruitment of NBS1 to DNA damage sites: could still be recruited

## poly(ADP-ribose) [PAR]
FHA domain of RNF8
  interaction with the FHA domain: failed to interact
FHA domain of CHK2
  interaction with the FHA domain: failed to interact
BRCT domain of BRCA1
  affinity with PAR: do not have the affinity
[12]
  binding between the peptide and PAR: did not detect any binding
BRCT domain of MDC1
  affinity with PAR: do not have the affinity
